Experimental data gathered from unrelated publications.
Lines come from different studies, so protocols differ.
Target: Casein kinase II subunit alpha' (CSNK2A2, Homo sapiens, UniProt P19784)

SMILES | observed | technique | concentration | remaining binding
c1cncc(-c2cccc(Nc3nccc(NC4CCCCC4)n3)c2)c1 | binding | competition with immobilised ligand | 10 µM | 65%
CCN1CCN(Cc2ccc(C(=O)Nc3ccc(C)c(Oc4ccc5c(c4)CC(=O)N5)c3)cc2C(F)(F)F)CC1 | binding | competition with immobilised ligand | 1 µM | 95%
O=C(NCCCN1CCOCC1)c1ccc(Nc2nccc(-c3cc4ccccc4s3)n2)cc1 | binding | competition with immobilised ligand | 1 µM | 19%
Cc1c(NC(=O)c2cc(C(N)=O)nc3cc(F)ccc23)c(C(F)(F)F)nn1Cc1ccc(C#N)cc1 | cell-free assay | competition with immobilised ligand | 1 µM | 100%
COc1ccnn2ncc(-c3ccnc(N(C)C)n3)c12 | binding | – | 1 µM | 61%
O=C(c1ccc(Nc2nccc(-c3cc4ccccc4s3)n2)cc1)N1CCC(N2CCCC2)CC1 | binding | competition with immobilised ligand | 1 µM | 1.8%
N[C@@H]1CCN(c2nccc(-c3cnn4ncccc34)n2)C1 | binding | – | 1 µM | 100%
O=C(N1CCS(=O)(=O)CC1)N1C[C@H](c2ccc(OC(F)(F)F)cc2)C[C@H](c2nc(C3CC3)no2)C1 | cell-free assay | competition with immobilised ligand | 1 µM | 100%
C[C@H]1CCN(c2nccc(-c3cnn4ncccc34)n2)C1 | binding | – | 1 µM | 56%
O=C(NCC1CCOCC1)c1n[nH]cc1NC(=O)c1c(F)cccc1F | binding | competition with immobilised ligand | 1 µM | 76%
COc1cnc(Nc2cccc(S(N)(=O)=O)c2)nc1N1CCN(c2ccccc2)C(=O)C1 | binding | competition with immobilised ligand | 1 µM | 86%
O=C(NS(=O)(=O)c1ccc(NCC2CCOCC2)c([N+](=O)[O-])c1)c1ccc(N2CCN(Cc3ccc(C(F)(F)F)cc3-c3ccc(Cl)cc3)CC2)cc1Oc1cnc2[nH]ccc2c1 | cell-free assay | competition with immobilised ligand | 1 µM | 100%
CN(c1nccc(-c2cnn3ncccc23)n1)C1CC1 | binding | – | 1 µM | 100%
CN([C@@H]1CCc2c(CC(=O)O)c3cc(S(C)(=O)=O)ccc3n2C1)S(=O)(=O)c1ccc(F)cc1 | cell-free assay | competition with immobilised ligand | 1 µM | 100%
O=C(c1ccc(Nc2ncc(Cl)c(-c3cc4ccccc4s3)n2)cc1)N1CCC(N2CCCC2)CC1 | binding | competition with immobilised ligand | 1 µM | 0.1%
C[C@H](c1ccc(F)cc1)N(Cc1cccc(C(=O)O)c1)C(=O)c1cnc2ccccc2c1 | cell-free assay | competition with immobilised ligand | 1 µM | 86%
c1cnn2ncc(-c3ccnc(N4CCC45COC5)n3)c2c1 | binding | – | 1 µM | 24%
CO[C@@H](C)c1c(Nc2ccc([C@@H](N(C)C(=O)C3CCS(=O)(=O)CC3)C(F)(F)F)cc2)cnc2cc(Cl)nn12 | cell-free assay | competition with immobilised ligand | 1 µM | 100%
FC(F)(F)Oc1cccc(-c2cnc3ccc(-c4ccncc4)nn23)c1 | cell-free assay | competition with immobilised ligand | 5 µM | 23%
Cc1cc(C)c(-n2ccn3nc(-c4cccnc4)cc23)cc1NC(=O)c1cc(C#N)cc(S(F)(F)(F)(F)F)c1 | cell-free assay | competition with immobilised ligand | 0.1 µM | 82.4%
Cc1cnn2ncc(-c3ccnc(N(C)C)n3)c2c1 | binding | – | 1 µM | 69%
COc1cnc(Nc2cccc(S(N)(=O)=O)c2)nc1N1CCN(c2ccccc2)CC1 | binding | competition with immobilised ligand | 1 µM | 90%
